Measured values of several laboratories.
Protocols differ between the studies behind these lines.
Target: Calcium/calmodulin-dependent protein kinase type 1D (CAMK1D, Homo sapiens, UniProt Q8IU85)

SMILES	observed	mode	technique	concentration	measurement	value
CO[C@@H](C)c1c(Nc2ccc([C@@H](N(C)C(=O)C3CCS(=O)(=O)CC3)C(F)(F)F)cc2)cnc2cc(Cl)nn12	cell-free assay	–	competition with immobilised ligand	1 µM	remaining binding	100%
Nc1ncnc2occ(-c3ccc(NC(=O)Nc4cc(C(F)(F)F)ccc4F)cc3)c12	cell-free assay	inhibitor	–	20 µM	remaining signal	2.8%
Cc1c(C(=O)O)cc(-c2ccc(C3CCNCC3)cc2)c2ccc(-c3ccc(C(F)(F)F)cc3)cc12	cell-free assay	–	competition with immobilised ligand	1 µM	remaining binding	100%
Cc1ccc(NC(=O)c2ccc(C)c(C(F)(F)F)c2)cc1C#Cc1nn(C2CCC(O)CC2)c2ncnc(N)c12 (stereo not shown)	cell-free assay	–	–	10 µM	remaining signal	92%
O=C1Nc2ccc(Cl)cc2C1=Cc1cc(Cl)c(O)c(Cl)c1	cell-free assay	–	–	0.5 µM	remaining signal	104%
Cc1cnc(NC2CCOCC2)nc1-n1cnc(C(=O)NC(CN)c2cc(F)cc(Cl)c2)c1 (stereo not shown)	enzyme activity	inhibitor	radiometric	1 µM	remaining activity	84%
Cn1c2c(c3ccc(Cl)c(Cl)c31)C(C#N)C(C)(C)NC2=O (stereo not shown)	thermal stability	–	DSF	10 µM	ΔTm	-0.6 °C
CNCc1ccccc1-c1csc([C@@H](C)Nc2nc(C)nc3cc(OC)c(OC)cc23)c1	cell-free assay	–	competition with immobilised ligand	1 µM	remaining binding	100%
Cn1c2c(Cl)c(Cl)ccc2c2cc[nH]c(=O)c21	thermal stability	–	DSF	10 µM	ΔTm	1 °C
Nc1nc(Nc2ccc(S(N)(=O)=O)cc2)nn1C(=O)c1c(F)cccc1F	cell-free assay	–	–	0.5 µM	remaining signal	97.7%
C[C@H](c1ccnc(Nc2nc3ccc(-c4cc(N(C)C)ncn4)cc3[nH]2)c1)N1CCN(C(=O)CC(F)(F)F)CC1	cell-free assay	–	competition with immobilised ligand	0.1 µM	remaining binding	95%
Cc1sc(C(=O)NC2COC2)cc1-n1cc(NC(=O)Nc2c(F)cccc2Cl)cn1	enzyme activity	inhibitor	–	10 µM	remaining activity	105%
CCCS(=O)(=O)Nc1ccc(F)c(C(=O)c2c[nH]c3ncc(-c4ccc(Cl)cc4)cc23)c1F	enzyme activity	inhibitor	–	1 µM	inhibition	< 10%
CNC(=O)c1cc(Oc2ccc(NC(=O)Nc3ccc(Cl)c(C(F)(F)F)c3)cc2)ccn1	enzyme activity	inhibitor	–	0.3 µM	inhibition	11%
O=C1CCc2cc(Nc3cc(OC4CCOCC4)c([N+](=O)[O-])cc3Cl)ccc2N1	cell-free assay	–	competition with immobilised ligand	1 µM	remaining binding	100%
CC(C)(O)[C@H]1CC[C@H](Nc2ccc3ncc(-c4cccc(C(F)(F)F)c4)n3n2)CC1	enzyme activity	inhibitor	–	1 µM	remaining activity	83.7%

SMILES	observed	mode	technique	concentration	measurement	value
CC(C)(C)c1nc(-c2cccc(NS(=O)(=O)c3c(F)cccc3F)c2F)c(-c2ccnc(N)n2)s1	enzyme activity	inhibitor	radiometric	1 µM	remaining activity	116%
Cc1ccc(Nc2nccc(N(C)c3ccc4c(C)n(C)nc4c3)n2)cc1S(N)(=O)=O	enzyme activity	inhibitor	–	10 µM	inhibition	32%
Cn1c2c(Cl)c(Cl)ccc2c2cn[nH]c(=O)c21	thermal stability	–	DSF	10 µM	ΔTm	-0.1 °C
C[S+]([O-])c1ccc(-c2nc(-c3ccncc3)c(-c3ccc(F)cc3)[nH]2)cc1 (stereo not shown)	cell-free assay	–	–	0.5 µM	remaining signal	105%
CN1CCC2(CC1)NC(=O)c1c(c3ccc(Cl)c(Cl)c3n1C)C2C#N (racemic)	thermal stability	–	DSF	10 µM	ΔTm	-0.4 °C
COc1cc2ncnc(Nc3ccc(Oc4ccccc4)cc3C)c2cc1OC	enzyme activity	inhibitor	–	1 µM	inhibition	1%
CC(=O)N1CCC(c2ccc(C(=O)NC3=NCCN3)cc2C(F)(F)F)CC1	cell-free assay	–	competition with immobilised ligand	1 µM	remaining binding	100%
COc1cccc2c(NCc3ccccc3)nc(-n3c(N)nc4ccccc43)nc12	target engagement in cells	inhibitor	chemoproteomics	20 mM	inhibition	0%
CN1CC(Oc2cnc(C#N)cc2-c2ccn3nc(NC(=O)C4CC4)cc3c2)C1	enzyme activity	inhibitor	–	1 µM	inhibition	-2%
CCCCNc1ncc2c(-c3ccc(F)cc3)nn(C[C@H]3CC[C@H](N)CC3)c2n1	target engagement in cells	inhibitor	chemoproteomics	20 mM	inhibition	5.9%
COc1cc(-c2cn(C3CCc4ccccc4N(CC(F)(F)F)C3=O)nn2)ccc1-n1ccc(C)n1 (stereo not shown)	cell-free assay	–	competition with immobilised ligand	1 µM	remaining binding	100%
Cn1c2c(c3ccc(Cl)c(Cl)c31)C(C#N)C1(CCNCC1)NC2=O (racemic)	thermal stability	–	DSF	10 µM	ΔTm	1.2 °C
CC1=C(C#N)C(c2ccc3c(c2)c(NC(=O)c2ccccc2C)nn3C)C(C#N)=C(C)N1	cell-free assay	–	competition with immobilised ligand	1 µM	remaining binding	93%
N#CC1c2c([nH]c3c(Cl)c(Cl)ccc23)C(=O)NC12CCCCC2 (racemic)	thermal stability	–	DSF	10 µM	ΔTm	0.7 °C
O=c1cc(-c2cccc3c2Sc2ccccc2S3)oc(N2CCOCC2)c1	enzyme activity	inhibitor	–	0.5 µM	remaining activity	106%
